Test results from ChEMBL document CHEMBL3272036, “Reactions of 2-acyloxyisobutyryl halides with nucleosides. Synthesis and biological evaluation of some 3"-acyl and 3',5'-diacyl derivatives of 1-beta-D-arabinofuranosylcytosine” (J Med Chem, 1976).
≈ marks a conversion by molar mass, not a printed value. Calls of active or inactive are those of the source. No cut-off for these calls is given here.

Key:
HeLa = assay: Cytotoxicity against human HeLa cells after 48 hrs by Coulter counter analysis; assay type: functional; conditions: read-out: ED50 (the source's name)
Vaccinia virus = assay: Antiviral activity against Vaccinia virus IHD infected in African green monkey BGM cells assessed as plaque reduction measured on day 5 by disk diffusion assay; assay type: functional; conditions: Orthopoxvirus vaccinia, 120 h, read-out: ED50 (the source's name)
Herpesviridae sp. = assay: Antiviral activity against Herpes Simplex virus HF infected in African green monkey BGM cells assessed as plaque reduction measured on day 5 by disk diffusion assay; assay type: functional; conditions: 120 h, read-out: ED50 (the source's name)
L1210 [1] = assay: Antitumor activity against mouse L1210 cells allografted in BDF1 mouse assessed as increase in life span at 200 mg/kg, ip administered as single dose relative to vehicle-treated control; assay type: functional; conditions: route intraperitoneal
In short: (§1)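 Single intraperitoneal injection given 24 h after the leukemic cells were introduced, at 100, 200, 500 or 1000 mg/kg. Read-out is % increase in life span (ILS), with the count of 30-day survivors per group recorded (group sizes 7–8 mice).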

L1210 [2] = assay: Antitumor activity against mouse L1210 cells allografted in BDF1 mouse assessed as survival at 200 mg/kg, ip administered as single dose measured on day 30 relative to vehicle-treated control; assay type: functional, organism-based; parameters: dose 200 mg/kg
In short: (§2)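 Leukemic L1210 cells were introduced into mice. Each compound was then given as a single intraperitoneal injection 24 h later. Activity is expressed as % increase in life span (ILS), with the count of 30-day survivors per group. Doses tested were 100, 200, 500 and 1000 mg/kg.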

L1210 [3] = assay: Antitumor activity against mouse L1210 cells allografted in BDF1 mouse assessed as survival at 100 mg/kg, ip administered as single dose measured on day 30 relative to vehicle-treated control; assay type: functional, organism-based; parameters: dose 100 mg/kg; in short: as §2
L1210 [4] = assay: Antitumor activity against mouse L1210 cells allografted in BDF1 mouse assessed as increase in life span at 100 mg/kg, ip administered as single dose relative to vehicle-treated control; assay type: functional; conditions: route intraperitoneal; in short: as §1
L1210 [5] = assay: Antitumor activity against mouse L1210 cells allografted in BDF1 mouse assessed as increase in life span at 500 mg/kg, ip administered as single dose relative to vehicle-treated control; assay type: functional; conditions: route intraperitoneal; in short: as §1
L1210 [6] = assay: Antitumor activity against mouse L1210 cells allografted in BDF1 mouse assessed as survival at 1000 mg/kg, ip administered as single dose measured on day 30 relative to vehicle-treated control; assay type: functional, organism-based; parameters: dose 1000 mg/kg; in short: as §2
L1210 [7] = assay: Antitumor activity against mouse L1210 cells allografted in BDF1 mouse assessed as survival at 500 mg/kg, ip administered as single dose measured on day 30 relative to vehicle-treated control; assay type: functional, organism-based; parameters: dose 500 mg/kg; in short: as §2
L1210 [8] = assay: Antitumor activity against mouse L1210 cells allografted in BDF1 mouse assessed as increase in life span at 1000 mg/kg, ip administered as single dose relative to vehicle-treated control; assay type: functional; conditions: route intraperitoneal; in short: as §1

CCCCCCCC/C=C\CCCCCCCC(=O)O[C@H]1[C@H](O)[C@H](n2ccc(N)nc2=O)O[C@@H]1CO
EC50 (HeLa): 0.06 µg/mL (≈ 0.118 µM) | EC50 (Vaccinia virus): 0.73 µM | EC50 (Herpesviridae sp.): 0.94 µM | ILS at 200 mg/kg (L1210 [1]): 67% | Activity (L1210 [2]): inactive

CCCC(=O)OC[C@H]1O[C@@H](n2ccc(N)nc2=O)[C@@H](O)[C@@H]1OC(=O)CCC
Activity (L1210 [3]): inactive | EC50 (HeLa): 0.11 µg/mL (≈ 0.287 µM) | EC50 (Vaccinia virus): 1.15 µM | ILS at 100 mg/kg (L1210 [4]): 14% | EC50 (Herpesviridae sp.): 5.2 µM | ILS at 200 mg/kg (L1210 [1]): 8% | Activity (L1210 [2]): inactive

CCCCCCCC/C=C\CCCCCCCCCCCC(=O)OC[C@H]1O[C@@H](n2ccc(N)nc2=O)[C@@H](O)[C@@H]1OC(=O)CCCCCCCCCCC/C=C\CCCCCCCC
Activity (L1210 [3]): inactive | EC50 (HeLa): > 10 µg/mL | EC50 (Vaccinia virus): > 30 µM | ILS at 100 mg/kg (L1210 [4]): 58% | EC50 (Herpesviridae sp.): > 30 µM | ILS at 200 mg/kg (L1210 [1]): 86% | Activity (L1210 [2]): inactive

CCCCCCCCCCCCCC(=O)O[C@H]1[C@H](O)[C@H](n2ccc(N)nc2=O)O[C@@H]1CO
ILS at 500 mg/kg (L1210 [5]): -21% | Activity (L1210 [6]): inactive | Activity (L1210 [7]): inactive | EC50 (HeLa): 0.08 µg/mL (≈ 0.176 µM) | EC50 (Vaccinia virus): 0.18 µM | ILS at 100 mg/kg (L1210 [4]): > 266% | ILS at 1000 mg/kg (L1210 [8]): -23% | EC50 (Herpesviridae sp.): 0.64 µM | ILS at 200 mg/kg (L1210 [1]): > 284% | Activity (L1210 [2]): Active

CCCCCCCCCCCCCCCCCCCC(=O)O[C@H]1[C@H](O)[C@H](n2ccc(N)nc2=O)O[C@@H]1CO
ILS at 500 mg/kg (L1210 [5]): > 274% | Activity (L1210 [6]): Active | Activity (L1210 [3]): inactive | EC50 (HeLa): 0.1 µg/mL (≈ 0.186 µM) | EC50 (Vaccinia virus): > 30 µM | ILS at 100 mg/kg (L1210 [4]): 91% | ILS at 1000 mg/kg (L1210 [8]): > 295% | EC50 (Herpesviridae sp.): > 30 µM | ILS at 200 mg/kg (L1210 [1]): 164% | Activity (L1210 [2]): inactive

CCCCCCCCCCCCCC(=O)OC[C@H]1O[C@@H](n2ccc(N)nc2=O)[C@@H](O)[C@@H]1OC(=O)CCCCCCCCCCCCC
ILS at 500 mg/kg (L1210 [5]): > 105% | Activity (L1210 [6]): inactive | EC50 (HeLa): 1.4 µg/mL (≈ 2.11 µM) | EC50 (Vaccinia virus): 5.7 µM | ILS at 100 mg/kg (L1210 [4]): > 255% | ILS at 1000 mg/kg (L1210 [8]): -12% | EC50 (Herpesviridae sp.): 10 µM | ILS at 200 mg/kg (L1210 [1]): > 240% | Activity (L1210 [2]): Active

CC(=O)OC[C@H]1O[C@@H](n2ccc(N)nc2=O)[C@@H](O)[C@@H]1OC(C)=O.Cl
EC50 (HeLa): 0.06 µg/mL | EC50 (Vaccinia virus): 3.2 µM | EC50 (Herpesviridae sp.): 16 µM | ILS at 200 mg/kg (L1210 [1]): 10% | Activity (L1210 [2]): inactive

CCCCCCCCC(=O)O[C@H]1[C@H](O)[C@H](n2ccc(N)nc2=O)O[C@@H]1CO
ILS at 500 mg/kg (L1210 [5]): > 189% | EC50 (HeLa): 0.05 µg/mL (≈ 0.13 µM) | EC50 (Vaccinia virus): 0.1 µM | ILS at 1000 mg/kg (L1210 [8]): > 142% | EC50 (Herpesviridae sp.): 0.3 µM | ILS at 200 mg/kg (L1210 [1]): 59% | Activity (L1210 [2]): inactive

CCCCCCCCCC(=O)OC[C@H]1O[C@@H](n2ccc(N)nc2=O)[C@@H](O)[C@@H]1OC(=O)CCCCCCCCC
ILS at 500 mg/kg (L1210 [5]): > 205% | Activity (L1210 [6]): inactive | EC50 (HeLa): 0.11 µg/mL (≈ 0.199 µM) | EC50 (Vaccinia virus): 0.35 µM | ILS at 1000 mg/kg (L1210 [8]): -4% | EC50 (Herpesviridae sp.): 0.78 µM | ILS at 200 mg/kg (L1210 [1]): > 214%

CCCCCCCCCCCCCCCCCCCCCC(=O)OC[C@H]1O[C@@H](n2ccc(N)nc2=O)[C@@H](O)[C@@H]1OC(=O)CCCCCCCCCCCCCCCCCCCCC
Activity (L1210 [6]): inactive | Activity (L1210 [3]): inactive | EC50 (HeLa): > 10 µg/mL | EC50 (Vaccinia virus): > 30 µM | ILS at 100 mg/kg (L1210 [4]): 10% | ILS at 1000 mg/kg (L1210 [8]): 113% | EC50 (Herpesviridae sp.): > 30 µM | ILS at 200 mg/kg (L1210 [1]): 27% | Activity (L1210 [2]): inactive

CCCCCCCCCCCCCCCCCCCC(=O)OC[C@H]1O[C@@H](n2ccc(N)nc2=O)[C@@H](O)[C@@H]1OC(=O)CCCCCCCCCCCCCCCCCCC
Activity (L1210 [3]): inactive | EC50 (HeLa): > 10 µg/mL | EC50 (Vaccinia virus): > 30 µM | ILS at 100 mg/kg (L1210 [4]): 87% | ILS at 1000 mg/kg (L1210 [8]): > 205% | EC50 (Herpesviridae sp.): > 30 µM | ILS at 200 mg/kg (L1210 [1]): 39% | Activity (L1210 [2]): inactive

CCCCCCCCCCC(=O)OC[C@H]1O[C@@H](n2ccc(N)nc2=O)[C@@H](O)[C@@H]1OC(=O)CCCCCCCCCC
ILS at 500 mg/kg (L1210 [5]): 117% | Activity (L1210 [7]): Active | EC50 (HeLa): 0.4 µg/mL (≈ 0.69 µM) | EC50 (Vaccinia virus): 0.3 µM | ILS at 100 mg/kg (L1210 [4]): > 280% | EC50 (Herpesviridae sp.): 0.78 µM | ILS at 200 mg/kg (L1210 [1]): > 300% | Activity (L1210 [2]): inactive

CCCCCCCCCCCCCCCCCC(=O)O[C@H]1[C@H](O)[C@H](n2ccc(N)nc2=O)O[C@@H]1CO
Activity (L1210 [6]): inactive | Activity (L1210 [3]): Active | EC50 (HeLa): 0.13 µg/mL (≈ 0.255 µM) | EC50 (Vaccinia virus): 0.38 µM | ILS at 100 mg/kg (L1210 [4]): > 219% | ILS at 1000 mg/kg (L1210 [8]): -23% | EC50 (Herpesviridae sp.): 0.7 µM | ILS at 200 mg/kg (L1210 [1]): > 228%

CCCCCCC/C=C\C(=O)O[C@H]1[C@H](O)[C@H](n2ccc(N)nc2=O)O[C@@H]1CO.Cl
EC50 (HeLa): 0.06 µg/mL | EC50 (Vaccinia virus): 0.11 µM | EC50 (Herpesviridae sp.): 0.23 µM | ILS at 200 mg/kg (L1210 [1]): 22% | Activity (L1210 [2]): inactive
